Laboratory results reported in ChEMBL document CHEMBL1121881 (1981).

Assays:
Assay type in all cases: functional
Mus musculus [1] = experiment: Compound was evaluated for the antimetrazole effect by administering through intravenous route at the pretreatment period of 120 min
Method in brief: (§1)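 Male CFLP outbred albino mice (19–21 g) dosed iv, 5–240 min before challenge. Vehicle: 5 mg compound in propylene glycol/Chremofor EL/distilled water (2:1:7 mL), diluted with distilled water. Metrazol (pentylenetetrazol) 125 mg/kg sc in distilled water. Mice counted protected if no tonic-extensor convulsions over 60 min of observation. ED50 and confidence limits by Litchfield–Wilcoxon.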

Mus musculus [2] = experiment: Compound was evaluated for the muscle relaxant effect by administering through intravenous route at the pretreatment period of 120 min
Method in brief: (§2)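 Rotarod test in male CFLP mice (19–21 g) given compound iv 5–240 min beforehand, in propylene glycol/Chremofor EL/water vehicle diluted with distilled water. Mice were preselected and trained to stay 120 s on a 20 mm rod turning at 12 min⁻¹. Fallers were expressed as percentage of the dose group. ED50 by Litchfield–Wilcoxon.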

Mus musculus [3] = experiment: Compound was evaluated for the muscle relaxant effect by administering through intravenous route at the pretreatment period of 240 min; method in brief: as §2
Mus musculus [4] = experiment: Compound was evaluated for the antimetrazole effect by administering through intravenous route at the pretreatment period of 240 min; method in brief: as §1
Mus musculus [5] = experiment: Compound was evaluated for the antimetrazole effect by administering through intravenous route at the pretreatment period of 5 min; method in brief: as §1
Mus musculus [6] = experiment: Compound was evaluated for the muscle relaxant effect by administering through intravenous route at the pretreatment period of 20 min; method in brief: as §2
Mus musculus [7] = experiment: Compound was evaluated for the muscle relaxant effect by administering through intravenous route at the pretreatment period of 5 min; method in brief: as §2
Mus musculus [8] = experiment: Compound was evaluated for the antimetrazole effect by administering through intravenous route at the pretreatment period of 20 min; method in brief: as §1
Mus musculus [9] = experiment: Compound was evaluated for the antimetrazole effect by administering through intravenous route at the pretreatment period of 10 min; method in brief: as §1
Mus musculus [10] = experiment: Compound was evaluated for the muscle relaxant effect by administering through intravenous route at the pretreatment period of 10 min; method in brief: as §2
Mus musculus [11] = experiment: Oxazepam brain level after 30 minutes of administration of 0.28 mg/kg in antimetrazole assay
Mus musculus [12] = experiment: Oxazepam brain level after 10 minutes of administration of 0.46 mg/kg in antimetrazole assay
Mus musculus [13] = experiment: Compound was evaluated for the muscle relaxant effect by administering through intravenous route at the pretreatment period of 2400 min
Mus musculus [14] = experiment: Oxazepam brain level after 5 minutes of administration of 1.07 mg/kg in antimetrazole assay
Mus musculus [15] = experiment: Oxazepam brain level after 120 minutes of administration of 0.32 mg/kg in antimetrazole assay
Mus musculus [16] = experiment: Ester brain level after 30 minutes of administration of 0.28 mg/kg in antimetrazole assay
Mus musculus [17] = experiment: Ester brain level after 10 minutes of administration of 0.46 mg/kg in antimetrazole assay
Mus musculus [18] = experiment: Ester brain level after 5 minutes of administration of 1.07 mg/kg in antimetrazole assay
Mus musculus [19] = experiment: Oxazepam brain level after 5 minutes of administration of 0.96 mg/kg in muscle relaxant assay
Mus musculus [20] = experiment: Ester brain level after 30 minutes of administration of 2.82 mg/kg in muscle relaxant assay
Mus musculus [21] = experiment: Oxazepam brain level after 30 minutes of administration of 2.82 mg/kg in muscle relaxant assay
Mus musculus [22] = experiment: Ester brain level after 5 minutes of administration of 0.96 mg/kg in muscle relaxant assay
Mus musculus [23] = experiment: Ester brain level after 120 minutes of administration of 0.32 mg/kg in antimetrazole assay
Mus musculus [24] = experiment: Compound was evaluated for the antimetrazole effect by administering through intravenous route at the pretreatment period 240 min; method in brief: as §1

Compound: CC(C)(C)C(=O)OC1N=C(c2ccccc2)c2cc(Cl)ccc2NC1=O (stereo not given) [PIVOXAZEPAM]
- ED50 (Mus musculus [1]): 0.61 mg/kg
- ED50 (Mus musculus [2]): 5.6 mg/kg
- ED50 (Mus musculus [3]): 9 mg/kg
- ED50 (Mus musculus [4]): 0.8 mg/kg

Compound: O=C1Nc2ccc(Cl)cc2C(c2ccccc2)=NC1O (stereo not given) [OXAZEPAM]
- ED50 (Mus musculus [5]): 0.18 mg/kg
- ED50 (Mus musculus [1]): 0.49 mg/kg
- ED50 (Mus musculus [6]): 0.8 mg/kg
- ED50 (Mus musculus [7]): 0.96 mg/kg
- ED50 (Mus musculus [2]): 2.4 mg/kg
- ED50 (Mus musculus [3]): 6.6 mg/kg
- ED50 (Mus musculus [8]): 0.21 mg/kg
- ED50 (Mus musculus [9]): 0.16 mg/kg
- ED50 (Mus musculus [4]): 0.62 mg/kg
- ED50 (Mus musculus [10]): 0.86 mg/kg

Compound: CCC(CC)C(=O)OC1N=C(c2ccccc2)c2cc(Cl)ccc2NC1=O (stereo not given)
- ED50 (Mus musculus [5]): 1.07 mg/kg
- ED50 (Mus musculus [1]): 0.32 mg/kg
- Brain level (Mus musculus [11]): 286 pM/g
- Brain level (Mus musculus [12]): 339 pM/g
- ED50 (Mus musculus [13]): 9.1 mg/kg
- Brain level (Mus musculus [14]): 374 pM/g
- Brain level (Mus musculus [15]): 344 pM/g
- Brain level (Mus musculus [16]): 187 pM/g
- Brain level (Mus musculus [17]): 383 pM/g
- ED50 (Mus musculus [6]): 0.36 mg/kg
- Brain level (Mus musculus [18]): 1250 pM/g
- ED50 (Mus musculus [7]): 0.95 mg/kg
- Brain level (Mus musculus [19]): 480 pM/g
- ED50 (Mus musculus [2]): 4.7 mg/kg
- ED50 (Mus musculus [8]): 0.31 mg/kg
- Brain level (Mus musculus [20]): 1820 pM/g
- Brain level (Mus musculus [21]): 5160 pM/g
- Brain level (Mus musculus [22]): 1440 pM/g
- Brain level (Mus musculus [23]): 95 pM/g
- ED50 (Mus musculus [9]): 0.46 mg/kg
- ED50 (Mus musculus [4]): 1.97 mg/kg
- ED50 (Mus musculus [10]): 0.61 mg/kg

Compound: CC(=O)OC1N=C(c2ccccc2)c2cc(Cl)ccc2NC1=O (stereo not given)
- ED50 (Mus musculus [1]): 0.47 mg/kg
- ED50 (Mus musculus [2]): 2.6 mg/kg
- ED50 (Mus musculus [3]): 4.8 mg/kg
- ED50 (Mus musculus [24]): 1.17 mg/kg
